Converted amounts (≈) assume the structure as drawn.
Legend:
Assay type in all cases: functional
[1] = test system: Candida albicans; test: Antimicrobial activity against Candida albicans Y0109 after 24 hrs by broth microdilution method; conditions: Y0109, 24 h
Method in brief: (§1)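 Broth microdilution in 96-well plates following NCCLS methods. Compounds were dissolved in DMSO, serially diluted in growth medium, inoculated and incubated at 35°C. MIC read at 24 h for Candida albicans and at 72 h for Cryptococcus neoformans. MIC80 is the first well with about 80% less growth than the drug-free well. Values are means of three replicate tests.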

[2] = test system: Nannizzia gypsea; test: Antimicrobial activity against Microsporum gypseum by broth microdilution method
[3] = test system: Trichophyton rubrum; test: Antimicrobial activity against Trichophyton rubrum by broth microdilution method
[4] = test system: Cryptococcus neoformans; test: Antimicrobial activity against Cryptococcus neoformans after 72 hrs by broth microdilution method; method in brief: as §1
[5] = test system: Nakaseomyces glabratus; test: Antimicrobial activity against Candida glabrata by broth microdilution method
[6] = test system: Candida albicans; test: Antimicrobial activity against Candida albicans SC5314 after 24 hrs by broth microdilution method; conditions: SC5314, 24 h; method in brief: as §1
[7] = test system: Candida albicans; test: Ratio of voriconazole MIC80 to compound MIC80 for Candida albicans SC5314
[8] = test system: Aspergillus fumigatus; test: Antimicrobial activity against Aspergillus fumigatus by broth microdilution method
[9] = test system: Candida parapsilosis; test: Antimicrobial activity against Candida parapsilosis by broth microdilution method; conditions: Lodderomyces parapsilosis
[10] = test system: Candida albicans; test: Ratio of itraconazole MIC80 to compound MIC80 for Candida albicans SC5314

| SMILES | MIC80 [1] [µg/mL] | MIC80 [2] [µg/mL] | MIC80 [3] [µg/mL] | MIC80 [4] [µg/mL] | MIC80 [5] [µg/mL] | MIC80 [6] [µg/mL] | Ratio [7] | MIC80 [8] [µg/mL] | MIC80 [9] [µg/mL] | Ratio [10] |
| --- | --- | --- | --- | --- | --- | --- | --- | --- | --- | --- |
| OC(CN1CCN(CCCSc2nnc(-c3cccc(Cl)c3)o2)CC1)(Cn1cncn1)c1ccc(F)cc1F (centres undefined) | 0.0039 (≈ 0.00677 µM) | 1 (≈ 1.74 µM) | 0.0625 (≈ 0.108 µM) | 0.0625 (≈ 0.108 µM) | 0.25 (≈ 0.434 µM) | 0.0039 (≈ 0.00677 µM) | 16 | > 64 | 0.25 (≈ 0.434 µM) | 64 |
| OC(CN1CCN(CCCSc2nnc(-c3ccc(Cl)cc3)o2)CC1)(Cn1cncn1)c1ccc(F)cc1F (centres undefined) | 0.0625 (≈ 0.108 µM) | 4 (≈ 6.94 µM) | 0.25 (≈ 0.434 µM) | 0.0625 (≈ 0.108 µM) | 0.0625 (≈ 0.108 µM) | 0.0039 (≈ 0.00677 µM) | 16 | > 64 | 0.0625 (≈ 0.108 µM) |  |
| OC(CN1CCN(CCCSc2nnc(-c3ccccc3Br)o2)CC1)(Cn1cncn1)c1ccc(F)cc1F (centres undefined) | 0.0625 (≈ 0.101 µM) | 0.25 (≈ 0.403 µM) | 0.25 (≈ 0.403 µM) | 0.0625 (≈ 0.101 µM) | 0.0625 (≈ 0.101 µM) | 0.0156 (≈ 0.0251 µM) |  | > 64 | 0.0625 (≈ 0.101 µM) |  |
| OC(CN1CCN(CCCSc2nnc(-c3ccc(Br)cc3)o2)CC1)(Cn1cncn1)c1ccc(F)cc1F (centres undefined) | 0.0625 (≈ 0.101 µM) | 0.25 (≈ 0.403 µM) | 0.25 (≈ 0.403 µM) | 0.25 (≈ 0.403 µM) | 0.0156 (≈ 0.0251 µM) | 0.0625 (≈ 0.101 µM) |  | > 64 | 0.0625 (≈ 0.101 µM) |  |
| Cc1ccccc1-c1nnc(SCCCN2CCN(CC(O)(Cn3cncn3)c3ccc(F)cc3F)CC2)o1 (centres undefined) | 0.25 (≈ 0.45 µM) | 0.25 (≈ 0.45 µM) | 0.25 (≈ 0.45 µM) | 0.125 (≈ 0.225 µM) | 0.125 (≈ 0.225 µM) | 0.25 (≈ 0.45 µM) |  | > 64 | 0.125 (≈ 0.225 µM) |  |
| Cc1cccc(-c2nnc(SCCCN3CCN(CC(O)(Cn4cncn4)c4ccc(F)cc4F)CC3)o2)c1 (centres undefined) | 0.25 (≈ 0.45 µM) | 1 (≈ 1.8 µM) | 1 (≈ 1.8 µM) | 1 (≈ 1.8 µM) | 1 (≈ 1.8 µM) | 0.125 (≈ 0.225 µM) |  | > 64 | 4 (≈ 7.2 µM) |  |
| Cc1ccc(-c2nnc(SCCCN3CCN(CC(O)(Cn4cncn4)c4ccc(F)cc4F)CC3)o2)cc1 (centres undefined) | 0.125 (≈ 0.225 µM) | 1 (≈ 1.8 µM) | 1 (≈ 1.8 µM) | 1 (≈ 1.8 µM) | 0.25 (≈ 0.45 µM) | 0.25 (≈ 0.45 µM) |  | > 64 | 0.025 (≈ 0.045 µM) |  |
| COc1ccccc1-c1nnc(SCCCN2CCN(CC(O)(Cn3cncn3)c3ccc(F)cc3F)CC2)o1 (centres undefined) | 0.125 (≈ 0.219 µM) | 16 (≈ 28 µM) | 0.25 (≈ 0.437 µM) | 4 (≈ 7 µM) | 1 (≈ 1.75 µM) | 0.25 (≈ 0.437 µM) |  | > 64 | 16 (≈ 28 µM) |  |
| COc1cccc(-c2nnc(SCCCN3CCN(CC(O)(Cn4cncn4)c4ccc(F)cc4F)CC3)o2)c1 (centres undefined) | 0.25 (≈ 0.437 µM) | 0.25 (≈ 0.437 µM) | 0.0625 (≈ 0.109 µM) | 0.25 (≈ 0.437 µM) | 0.25 (≈ 0.437 µM) | 0.25 (≈ 0.437 µM) |  | > 64 | 0.25 (≈ 0.437 µM) |  |
| COc1ccc(-c2nnc(SCCCN3CCN(CC(O)(Cn4cncn4)c4ccc(F)cc4F)CC3)o2)cc1 (centres undefined) | 0.25 (≈ 0.437 µM) | 0.25 (≈ 0.437 µM) | 0.25 (≈ 0.437 µM) | 0.25 (≈ 0.437 µM) | 0.25 (≈ 0.437 µM) | 0.25 (≈ 0.437 µM) |  | > 64 | 0.25 (≈ 0.437 µM) |  |
| O=[N+]([O-])c1ccccc1-c1nnc(SCCCN2CCN(CC(O)(Cn3cncn3)c3ccc(F)cc3F)CC2)o1 (centres undefined) | 0.25 (≈ 0.426 µM) | 0.25 (≈ 0.426 µM) | 0.25 (≈ 0.426 µM) | 0.125 (≈ 0.213 µM) | 0.25 (≈ 0.426 µM) | 0.125 (≈ 0.213 µM) |  | > 64 | 0.125 (≈ 0.213 µM) |  |
| O=[N+]([O-])c1ccc(-c2nnc(SCCCN3CCN(CC(O)(Cn4cncn4)c4ccc(F)cc4F)CC3)o2)cc1 (centres undefined) | 0.125 (≈ 0.213 µM) | 1 (≈ 1.7 µM) | 1 (≈ 1.7 µM) | 0.25 (≈ 0.426 µM) | 0.125 (≈ 0.213 µM) | 0.25 (≈ 0.426 µM) |  | > 64 | 0.125 (≈ 0.213 µM) |  |
| N#Cc1ccccc1-c1nnc(SCCCN2CCN(CC(O)(Cn3cncn3)c3ccc(F)cc3F)CC2)o1 (centres undefined) | 0.125 (≈ 0.221 µM) | 1 (≈ 1.76 µM) | 0.25 (≈ 0.441 µM) | 0.25 (≈ 0.441 µM) | 0.125 (≈ 0.221 µM) | 0.125 (≈ 0.221 µM) |  | > 64 | 0.25 (≈ 0.441 µM) |  |
| N#Cc1cccc(-c2nnc(SCCCN3CCN(CC(O)(Cn4cncn4)c4ccc(F)cc4F)CC3)o2)c1 (centres undefined) | 0.125 (≈ 0.221 µM) | 1 (≈ 1.76 µM) | 0.25 (≈ 0.441 µM) | 0.25 (≈ 0.441 µM) | 0.25 (≈ 0.441 µM) | 0.125 (≈ 0.221 µM) |  | > 64 | 0.25 (≈ 0.441 µM) |  |
| OC(CN1CCNCC1)(Cn1cncn1)c1ccc(F)cc1F (centres undefined) | 1 (≈ 3.09 µM) | 16 (≈ 49.5 µM) | 1 (≈ 3.09 µM) | 4 (≈ 12.4 µM) | 0.25 (≈ 0.773 µM) | 0.5 (≈ 1.55 µM) |  | > 64 | 2 (≈ 6.19 µM) |  |
| OC(CN1CCN(CCCSc2nnc(-c3ccccc3)o2)CC1)(Cn1cncn1)c1ccc(F)cc1F (centres undefined) | 0.0156 (≈ 0.0288 µM) | 1 (≈ 1.85 µM) | 0.25 (≈ 0.462 µM) | 0.0625 (≈ 0.115 µM) | 0.0625 (≈ 0.115 µM) | 0.0156 (≈ 0.0288 µM) |  | > 64 | 0.0625 (≈ 0.115 µM) |  |
| OC(CN1CCN(CCCSc2nnc(-c3ccccc3F)o2)CC1)(Cn1cncn1)c1ccc(F)cc1F (centres undefined) | 0.0156 (≈ 0.0279 µM) | 1 (≈ 1.79 µM) | 0.0625 (≈ 0.112 µM) | 0.0625 (≈ 0.112 µM) | 0.0625 (≈ 0.112 µM) | 0.0625 (≈ 0.112 µM) |  | > 64 | 0.25 (≈ 0.447 µM) |  |
| OC(CN1CCN(CCCSc2nnc(-c3ccc(F)cc3)o2)CC1)(Cn1cncn1)c1ccc(F)cc1F (centres undefined) | 0.25 (≈ 0.447 µM) | 4 (≈ 7.15 µM) | 0.0625 (≈ 0.112 µM) | 0.25 (≈ 0.447 µM) | 0.25 (≈ 0.447 µM) | 0.0156 (≈ 0.0279 µM) |  | > 64 | 0.25 (≈ 0.447 µM) |  |
| OC(CN1CCN(CCCSc2nnc(-c3ccccc3Cl)o2)CC1)(Cn1cncn1)c1ccc(F)cc1F (centres undefined) | 0.0039 (≈ 0.00677 µM) | 4 (≈ 6.94 µM) | 0.25 (≈ 0.434 µM) | 0.25 (≈ 0.434 µM) | 0.25 (≈ 0.434 µM) | 0.0039 (≈ 0.00677 µM) | 16 | > 64 | 0.25 (≈ 0.434 µM) | 64 |
| OC(Cn1cncn1)(Cn1cncn1)c1ccc(F)cc1F [FLUCONAZOLE] | 0.5 (≈ 1.63 µM) | 8 (≈ 26.1 µM) | > 64 | 1 (≈ 3.27 µM) | 1 (≈ 3.27 µM) | 0.5 (≈ 1.63 µM) |  | 8 (≈ 26.1 µM) | 1 (≈ 3.27 µM) |  |
| CCC(C)n1ncn(-c2ccc(N3CCN(c4ccc(OCC5COC(Cn6cncn6)(c6ccc(Cl)cc6Cl)O5)cc4)CC3)cc2)c1=O (centres undefined) [ITRACONAZOLE] | 0.25 (≈ 0.354 µM) | 1 (≈ 1.42 µM) | 0.5 (≈ 0.709 µM) | 0.125 (≈ 0.177 µM) | 0.125 (≈ 0.177 µM) | 0.25 (≈ 0.354 µM) |  | 1 (≈ 1.42 µM) | 0.125 (≈ 0.177 µM) |  |
| CC(=O)N1CCN(c2ccc(OCC3COC(Cn4ccnc4)(c4ccc(Cl)cc4Cl)O3)cc2)CC1 (centres undefined) [KETOCONAZOLE] | 8 (≈ 15.1 µM) | 2 (≈ 3.76 µM) | 8 (≈ 15.1 µM) | 4 (≈ 7.53 µM) | 8 (≈ 15.1 µM) | 4 (≈ 7.53 µM) |  | 2 (≈ 3.76 µM) | 8 (≈ 15.1 µM) |  |
| C[C@@H](c1ncncc1F)[C@](O)(Cn1cncn1)c1ccc(F)cc1F [VORICONAZOLE] | 0.0625 (≈ 0.179 µM) | 0.125 (≈ 0.358 µM) | 0.25 (≈ 0.716 µM) | 0.0156 (≈ 0.0447 µM) | 0.0625 (≈ 0.179 µM) | 0.0625 (≈ 0.179 µM) |  | 0.0625 (≈ 0.179 µM) | 0.0625 (≈ 0.179 µM) |  |
